Reference: paper PMC11904594 (Current Research in Microbial Sciences, 2025)
≈ marks a conversion by molar mass, not a printed value. Peptide text beside a SMILES is read from it.

Columns and labels:
[1] = system: Galleria mellonella larvae; assay: In vivo toxicity in Galleria mellonella larvae; settings: G. mellonella larvae, N=10 per group
Method in brief: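 Sixth-instar Galleria mellonella larvae (200–300 mg) were held in sawdust at 4 °C until use. Groups of ten were injected with 10 μl of test compound, colistin or 0.9 % NaCl saline control into the second rear proleg, then kept at 30 °C.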

[2] = system: 11 bacterial strains (S. aureus, P. aeruginosa, A. baumannii, K. pneumoniae, E. coli); assay: Antimicrobial activity screening, summary over groups of strains; assay type: cell-based; settings: 50 µg/ml screen
[3] = system: P. aeruginosa ATCC 27,853; assay: Minimum bactericidal concentration; assay type: cell-based, Pseudomonas aeruginosa; settings: lowest concentration reducing at least 99.9 % of growth, plated on LB, 37 °C, 24 h, triplicate
11 bacterial strains = assay: MBC, summary over all strains; assay type: cell-based; settings: highest value over all strains, converted to molar
Method in brief: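 The no-peptide growth well, serially diluted and plated, served as reference. Percent growth was calculated from CFU counts; MBC was the lowest concentration giving ≥99.9 % reduction (CLSI). Triplicate.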

A. baumannii ATCC 19,606 [4] = assay: MIC, broth microdilution; assay type: cell-based, Acinetobacter baumannii; settings: MHB II, 10^6 CFU/ml, 37 °C, 24 h, triplicate
Method in brief: (§1)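 Broth microdilution per CLSI. Strains were freshly plated on LB agar from glycerol stocks; the colistin-resistant lpxD mutant was plated on LB with 10 µg/ml colistin. Inoculum was 10^6 CFU/ml in Mueller Hinton broth II with two-fold dilutions of test compound from 100 to 0.10 µg/ml, incubated at 37 °C for 24 h. MIC was the lowest concentration with no growth.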

P. aeruginosa ST175–1 = assay: Inhibition of biofilm formation; assay type: cell-based, Pseudomonas aeruginosa; settings: ¼ MIC
Method in brief: (§2)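 Medium was discarded, wells washed with PBS, and biofilm stained with 1 % crystal violet for 15 min at room temperature. After two PBS washes, stain was eluted in 70 % ethanol and read at 595 nm. SBF = (OD595 − OD595 […])/OD600: weak ≤0.5, moderate 0.5–1, strong >1. Triplicate; Kruskal-Wallis with Dunn's test.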

K. pneumoniae CG258 [5] = assay: MIC, broth microdilution; assay type: cell-based, Klebsiella pneumoniae; settings: MHB II, 10^6 CFU/ml, 37 °C, 24 h, triplicate
Method in brief: as §1

A. baumannii IB010 [6] = assay: MIC, broth microdilution; assay type: cell-based, Acinetobacter baumannii; settings: MHB II, 10^6 CFU/ml, 37 °C, 24 h, triplicate
Method in brief: as §1

A. baumannii Ab-1 [7] = assay: Inhibition of biofilm formation; assay type: cell-based, Acinetobacter baumannii; settings: ¼ MIC
Method in brief: as §2

E. coli ATCC 25,922 [8] = assay: Inhibition of biofilm formation; assay type: cell-based, Escherichia coli; settings: ¼ MIC
Method in brief: as §2

[9] = system: K. pneumoniae ATCC 43,816; assay: MIC, broth microdilution; assay type: cell-based, Klebsiella pneumoniae; settings: MHB II, 10^6 CFU/ml, 37 °C, 24 h, triplicate
Method in brief: as §1

[10] = system: K. pneumoniae ATCC 43,816; assay: Minimum bactericidal concentration; assay type: cell-based, Klebsiella pneumoniae; settings: lowest concentration reducing at least 99.9 % of growth, plated on LB, 37 °C, 24 h, triplicate
S. aureus ATCC 29,213 [11] = assay: MIC, broth microdilution; assay type: cell-based, Staphylococcus aureus; settings: MHB II, 10^6 CFU/ml, 37 °C, 24 h, triplicate
Method in brief: as §1

A. baumannii ATCC 19,606 [12] = assay: Minimum bactericidal concentration; assay type: cell-based, Acinetobacter baumannii; settings: lowest concentration reducing at least 99.9 % of growth, plated on LB, 37 °C, 24 h, triplicate
S. aureus MRSA USA 300 [13] = assay: MIC, broth microdilution; assay type: cell-based, Staphylococcus aureus; settings: MHB II, 10^6 CFU/ml, 37 °C, 24 h, triplicate
Method in brief: as §1

[14] = system: P. aeruginosa ATCC 27,853; assay: MIC, broth microdilution; assay type: cell-based, Pseudomonas aeruginosa; settings: MHB II, 10^6 CFU/ml, 37 °C, 24 h, triplicate
Method in brief: as §1

A. baumannii Ab-1 [15] = assay: MIC, broth microdilution; assay type: cell-based, Acinetobacter baumannii; settings: MHB II, 10^6 CFU/ml, 37 °C, 24 h, triplicate
Method in brief: as §1

K. pneumoniae CG258 [16] = assay: Time-kill assay; assay type: cell-based, Klebsiella pneumoniae; settings: peptide at 2× MIC
Method in brief: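 Broth without compound was the growth control. Samples taken at 0, 3, 6 and 24 h were diluted and plated on MH II agar for CFU counts. Each curve was run at least in duplicate.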

E. coli ATCC 25,922 [17] = assay: MIC, broth microdilution; assay type: cell-based, Escherichia coli; settings: MHB II, 10^6 CFU/ml, 37 °C, 24 h, triplicate
Method in brief: as §1

E. coli ESBL 1057.1 [18] = assay: MIC, broth microdilution; assay type: cell-based, Escherichia coli; settings: MHB II, 10^6 CFU/ml, 37 °C, 24 h, triplicate
Method in brief: as §1

E. coli ATCC 25,922 [19] = assay: Minimum bactericidal concentration; assay type: cell-based, Escherichia coli; settings: lowest concentration reducing at least 99.9 % of growth, plated on LB, 37 °C, 24 h, triplicate
K. pneumoniae CG258 [20] = assay: Minimum bactericidal concentration; assay type: cell-based, Klebsiella pneumoniae; settings: lowest concentration reducing at least 99.9 % of growth, plated on LB, 37 °C, 24 h, triplicate
P. aeruginosa (ST175–1) [21] = assay: MIC, broth microdilution; assay type: cell-based, Pseudomonas aeruginosa; settings: MHB II, 10^6 CFU/ml, 37 °C, 24 h, triplicate
Method in brief: as §1

P. aeruginosa (ST175–1) [22] = assay: Minimum bactericidal concentration; assay type: cell-based, Pseudomonas aeruginosa; settings: lowest concentration reducing at least 99.9 % of growth, plated on LB, 37 °C, 24 h, triplicate
A. baumannii IB010 [23] = assay: Minimum bactericidal concentration; assay type: cell-based, Acinetobacter baumannii; settings: lowest concentration reducing at least 99.9 % of growth, plated on LB, 37 °C, 24 h, triplicate
A. baumannii ATCC 19,606 [24] = assay: Inhibition of biofilm formation; assay type: cell-based, Acinetobacter baumannii; settings: ¼ MIC
Method in brief: as §2

E. coli ESBL 1057.1 [25] = assay: Minimum bactericidal concentration; assay type: cell-based, Escherichia coli; settings: lowest concentration reducing at least 99.9 % of growth, plated on LB, 37 °C, 24 h, triplicate
S. aureus MRSA USA 300 [26] = assay: Minimum bactericidal concentration; assay type: cell-based, Staphylococcus aureus; settings: lowest concentration reducing at least 99.9 % of growth, plated on LB, 37 °C, 24 h, triplicate
S. aureus ATCC 29,213 [27] = assay: Minimum bactericidal concentration; assay type: cell-based, Staphylococcus aureus; settings: lowest concentration reducing at least 99.9 % of growth, plated on LB, 37 °C, 24 h, triplicate
A. baumannii Ab-1 [28] = assay: Minimum bactericidal concentration; assay type: cell-based, Acinetobacter baumannii; settings: lowest concentration reducing at least 99.9 % of growth, plated on LB, 37 °C, 24 h, triplicate
[29] = system: K. pneumoniae ATCC 43,816; assay: Inhibition of biofilm formation; assay type: cell-based, Klebsiella pneumoniae; settings: ¼ MIC
Method in brief: as §2

Stability in human serum = assay type: in vitro ADME; settings: 25 % (v/v)
Method in brief: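 Test compound was added to RPMI with human serum pre-equilibrated at 37 °C, giving 333.33 µM final compound and 25 % (v/v) final serum. Mixtures were stirred at 37 °C for 10, 30, 45 or 60 min. Proteins were precipitated with 96 % ethanol, cooled at 4 °C for 15 min and spun at 14,000 g. Supernatants were run on C18 RP-HPLC (TFA/CH3CN gradient, 220 nm); degradation was taken from loss of native peak area. Duplicate.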

A. baumannii ATCC 19606 = assay: Antimicrobial activity screening; assay type: cell-based, Acinetobacter baumannii; settings: 50 µg/ml screen
[30] = 50 µg/larvae (10 μl of 5 mg/ml), 30 °C

Colistin
mortality after 24h [1, 30]: 50%
LD50 ([1]; 10 μl injected, viability at 48h): 5 mg/mL

CC[C@H](C)[C@H](NC(=O)[C@H](CCCCN)NC(=O)[C@H](CCCCN)NC(=O)[C@H](Cc1ccccc1)NC(=O)[C@H](CC(C)C)NC(=O)[C@H](CCCCN)NC(=O)[C@H](CCCCN)NS(=O)(=O)c1ccc(C)cc1)C(=O)N[C@@H](CC(C)C)C(=O)N[C@@H](CCCCN)C(=O)N[C@@H](CCCCN)C(=O)N[C@@H](CC(C)C)C(N)=O [BP125]
growth inhibition in all strains except both K. pneumoniae and E. coli ATCC 25,922 [2]: ≥ 83%

CC[C@H](C)[C@H](NC(=O)[C@H](CCCCN)NC(=O)[C@H](CCCCN)NC(=O)[C@H](Cc1ccccc1)NC(=O)[C@H](CC(C)C)NC(=O)[C@H](CCCCN)NC(=O)[C@@H](N)CCCCN)C(=O)N[C@@H](CC(C)C)C(=O)N[C@@H](CCCCN)C(=O)N[C@@H](Cc1ccccc1)C(=O)N[C@@H](CC(C)C)C(N)=O [BP76]
MBC [3]: 50 µg/mL (≈ 35.6 µM)
highest MBC observed (11 bacterial strains): 40 µM
MIC (A. baumannii ATCC 19,606 [4]): 6.25 µg/mL (≈ 4.45 µM)
SBF index compared to BP607 (P. aeruginosa ST175–1): reduced SBF indices compared to BP607
MIC (K. pneumoniae CG258 [5]): 6.25 µg/mL (≈ 4.45 µM)
growth inhibition of all the strains ([2]; all strains, Gram-negative and Gram-positive): ≈ 90%
MIC (A. baumannii IB010 [6]): 25 µg/mL (≈ 17.8 µM)
SBF index compared to BP607 (A. baumannii Ab-1 [7]): reduced SBF indices compared to BP607
production of biofilm (E. coli ATCC 25,922 [8]): reduced production of biofilm
MIC [9]: 12.5 µg/mL (≈ 8.9 µM)
MBC [10]: 12.5 µg/mL (≈ 8.9 µM)
MIC (S. aureus ATCC 29,213 [11]): 25 µg/mL (≈ 17.8 µM)
MBC (A. baumannii ATCC 19,606 [12]): 6.25 µg/mL (≈ 4.45 µM)
MIC (S. aureus MRSA USA 300 [13]): 50 µg/mL (≈ 35.6 µM)
MIC [14]: 50 µg/mL (≈ 35.6 µM)
MIC (A. baumannii Ab-1 [15]): 12.5 µg/mL (≈ 8.9 µM)
bactericidal activity in time-kill assay (K. pneumoniae CG258 [16]; 6 h): able to reduce growth to bactericidal level
bactericidal activity in time-kill assay (K. pneumoniae CG258 [16]; 24 h): not at 24 h
MIC (E. coli ATCC 25,922 [17]): 6.25 µg/mL (≈ 4.45 µM)
MIC (E. coli ESBL 1057.1 [18]): 12.5 µg/mL (≈ 8.9 µM)
MBC (E. coli ATCC 25,922 [19]): 6.25 µg/mL (≈ 4.45 µM)
MBC (K. pneumoniae CG258 [20]): 6.25 µg/mL (≈ 4.45 µM)
MIC (P. aeruginosa (ST175–1) [21]): 50 µg/mL (≈ 35.6 µM)
MBC (P. aeruginosa (ST175–1) [22]): 50 µg/mL (≈ 35.6 µM)
MBC (A. baumannii IB010 [23]): 25 µg/mL (≈ 17.8 µM)
SBF index compared to BP607 (A. baumannii ATCC 19,606 [24]): reduced SBF indices compared to BP607
MBC (E. coli ESBL 1057.1 [25]): 12.5 µg/mL (≈ 8.9 µM)
survival after 24h [1, 30]: 100%
MBC (S. aureus MRSA USA 300 [26]): 50 µg/mL (≈ 35.6 µM)
MBC (S. aureus ATCC 29,213 [27]): 25 µg/mL (≈ 17.8 µM)
MBC (A. baumannii Ab-1 [28]): 12.5 µg/mL (≈ 8.9 µM)
SBF index compared to BP607 [29]: reduced SBF indices compared to BP607
remaining at 1 h, 333.33 µM (Stability in human serum): 15%

CC[C@H](C)[C@H](NC(=O)[C@@H](CCCCN)NC(=O)[C@H](CCCCN)NC(=O)[C@H](Cc1ccccc1)NC(=O)[C@H](CC(C)C)NC(=O)[C@H](CCCCN)NC(=O)[C@@H](N)CCCCN)C(=O)N[C@@H](CC(C)C)C(=O)N[C@@H](CCCCN)C(=O)N[C@@H](Cc1ccc(O)cc1)C(=O)N[C@@H](CC(C)C)C(N)=O [BP146]
growth reduction in all strains except P. aeruginosa ST175–1 [2]: at least 89%

CCCC(=O)NCCCC[C@H](NC(=O)[C@@H](NC(=O)[C@H](CCCCN)NC(=O)[C@H](CCCCN)NC(=O)[C@@H](Cc1ccccc1)NC(=O)[C@H](CC(C)C)NC(=O)[C@H](CCCCN)NC(=O)[C@H](CCCCN)NC(C)=O)[C@@H](C)CC)C(=O)N[C@@H](CCCCN)C(=O)N[C@@H](Cc1ccc(O)cc1)C(=O)N[C@@H](CC(C)C)C(N)=O [BP474]
growth inhibition against A. baumannii ATCC 19,606 (A. baumannii ATCC 19606): ≥ 93%

CC[C@H](C)[C@H](NC(=O)[C@H](CCCCN)NC(=O)[C@H](CCCCN)NC(=O)[C@H](Cc1c[nH]cn1)NC(=O)[C@H](CC(C)C)NC(=O)[C@H](CCCCN)NC(=O)[C@H](Cc1ccccc1)NS(=O)(=O)c1ccc(C)cc1)C(=O)N[C@@H](CC(C)C)C(=O)N[C@@H](CCCCN)C(=O)N[C@H](C(=O)N[C@@H](CC(C)C)C(N)=O)C(C)C [BP275] (HELM PEPTIDE1{[Cc1ccc(S(=O)(=O)[*:2])cc1].F.K.L.H.K.K.I.L.K.V.L.[am]}$$$$V2.0)
growth inhibition against A. baumannii ATCC 19,606 (A. baumannii ATCC 19606): ≥ 93%

CC[C@H](C)[C@H](NC(=O)[C@H](CCCCN)NC(=O)[C@H](CCCCN)NC(=O)[C@@H](Cc1ccccc1)NC(=O)[C@H](CC(C)C)NC(=O)[C@H](CCCCN)NC(=O)[C@@H](N)CCCCN)C(=O)N[C@@H](CC(C)C)C(=O)N[C@@H](CCCCN)C(=O)N[C@@H](Cc1ccc(O)cc1)C(=O)N[C@@H](CC(C)C)C(N)=O [BP143]
growth inhibition for all Gram-negative strains tested [2]: ≥ 83%
